Reference: ChEMBL document CHEMBL1765038, “Cytotoxic and anti-inflammatory cembranoids from the Vietnamese soft coral Lobophytum laevigatum” (Bioorg Med Chem, 2011)
pIC50: −log10 of the molar value. The source made the active and inactive calls. The rule behind the calls is not given here.

Columns and labels:
HL-60 = test: Cytotoxicity against human HL60 cells by MTT assay; format: functional, cell-based
In short: (§1)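 MTT colorimetric assay on human cancer cell lines (leukemia HL-60, lung A549, colon HCT-116, breast MCF-7) obtained from the Korea Cell Line Bank; values reported as IC50.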

MCF7 = test: Cytotoxicity against human MCF7 cells by MTT assay; format: functional, cell-based; in short: as §1
HCT-116 = test: Cytotoxicity against human HCT116 cells by MTT assay; format: functional, cell-based; in short: as §1
A549 = test: Cytotoxicity against human A549 cells by MTT assay; format: functional, cell-based; in short: as §1
HepG2 [1] = test: Cytotoxicity against human HepG2 cells at 0.1 to 10 uM; format: cell-based; settings: hepg2, 10 µM
In short: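 Hep-G2 viability measured by MTT assay at the concentrations used in the NF-κB reporter and mRNA experiments.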

HepG2 [2] = test: Inhibition of NF-kappaB-induced COX2 mRNA expression in TNF-alpha-stimulated human HepG2 cells at 1 to 9 uM pretreated for 1 hr by RT-PCR; format: cell-based
In short: (§2)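 Hep-G2 cells pretreated with or without compound for 1 h, then exposed to 10 ng/mL TNFα for 6 h. Total mRNA isolated from cell pellets. COX-2 and iNOS transcripts quantified by RT-PCR, with primer specificity checked by gel electrophoresis and melting-curve analysis.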

[3] = Inhibition of TNF-alpha-induced NF-kappaB transcriptional activity in human HepG2 cells pretreated for 1 hr by luciferase reporter gene assay; format: cell-based
In short: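 Hep-G2 cells seeded at 2 × 10^5 per well, grown 24 h, then transfected (Lipofectamine LTX) with a firefly luciferase reporter under a minimal CMV promoter with tandem NF-κB response elements. Cells pretreated 1 h with vehicle (DMSO) or compound (0.1, 1, 10 µM), then 10 ng/mL TNFα for 1 h. Lysates read for luminescence. Unstimulated cells as negative control, PDTC 10 µM as positive control. Mean ± SD, n = 6; IC50 derived.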

HepG2 [4] = test: Inhibition of NF-kappaB-induced iNOS mRNA expression in TNF-alpha-stimulated human HepG2 cells at 1 to 9 uM pretreated for 1 hr by RT-PCR; format: cell-based; in short: as §2

SMILES | Activity (HL-60) | Activity (MCF7) | Activity (HCT-116) | Activity (A549) | pIC50 (HL-60) | pIC50 (MCF7) | pIC50 (HCT-116) | pIC50 (A549) | Activity (HepG2 [1]) | inhibition (HepG2 [2]) | pIC50 [3] | inhibition (HepG2 [4])
C/C1=C/[C@]2(O)OC[C@@]3(C)O[C@]32CC[C@](C)(O)/C=C/C[C@@](C)(O)[C@@H](O)CC1 | inactive | inactive | inactive | inactive | – | – | – | – | – | – | – | –
C/C1=C\[C@]2(O)OC[C@@]3(C)O[C@]32CC[C@](C)(O)/C=C/C[C@@]2(C)O[C@H]2CC1 | inactive | inactive | inactive | inactive | – | – | – | – | – | – | – | –
CC1=C2CC/C(C)=C/CC[C@@]3(C)O[C@H]3CC[C@](C)(O)/C=C/2OC1=O | inactive | inactive | inactive | inactive | – | – | – | – | – | – | – | –
COC(=O)/C1=C\C=C(\C(C)C)CCC2=CCC[C@](C)(OC2=O)[C@@H](OC(C)=O)CC1 [EMBLIDE] | – | – | – | – | 4.41 | < 4.40 | < 4.40 | < 4.40 | – | – | – | –
C/C1=C\[C@@H]2O[C@@H](O)[C@@]3(C)O[C@@]23CC/C(C)=C/CC[C@@]2(C)O[C@H]2CC1 [LAEVIGATOL A] | inactive | inactive | inactive | inactive | – | – | – | – | Non-toxic | Dose-dependent effect | 5.03 | Dose-dependent effect
C=C1CO[C@H]2/C=C(\C)CC[C@@H]3O[C@]3(C)CC/C=C(\C)CC[C@@]12O [LAEVIGATOL B] | inactive | inactive | inactive | inactive | – | – | – | – | Non-toxic | Dose-dependent effect | 5.01 | Dose-dependent effect
COC(=O)[C@@]12CC(=O)[C@@H](C(C)C)CC(=O)[C@@H](C)CCC[C@@H](C)CC(=O)[C@@H]1CC(C)=C1[C@@H]3C[C@@](C)(O)[C@H](CC[C@@H](C)C(=O)CC/C(C)=C/[C@H]12)O3 [METHYL TORTUOATE B] | – | – | – | – | 4.59 | < 4.40 | 4.71 | 4.61 | Non-toxic | Dose-dependent effect | 5.17 | Dose-dependent effect
O=C1c2c(O)ccc(O)c2C(=O)c2c(NCCNCCO)ccc(NCCNCCO)c21 [MITOXANTRONE] | – | – | – | – | 5.10 | – | 5.14 | – | – | – | – | –
COC(=O)[C@]12CC(=O)[C@H](C(C)C)CC(=O)[C@H](C)CCC[C@H](C)CC(=O)[C@H]1CC(C)=C1C[C@H](OC(C)=O)[C@](C)(O)[C@H]3CC[C@@](C)(O)[C@H](CC/C(C)=C/[C@@H]12)O3 [NYALOLIDE] | – | – | – | – | 4.55 | 4.45 | 4.76 | 4.54 | – | – | – | –
CC1=C2CC/C(C)=C/CC[C@]3(C)O[C@H]3CC/C(C)=C/[C@@H]2OC1=O [SARCOPHINE] | – | – | – | – | 4.46 | < 4.40 | < 4.40 | < 4.40 | – | – | – | –
COC(=O)[C@@]12CC(=O)[C@@H](C(C)C)CC(=O)[C@@H](C)CCC[C@@H](C)CC(=O)C1CC(C)=C1C2/C=C(\C)CCC2OC(CC[C@]2(C)OC(C)=O)[C@](C)(O)C[C@H]1O (stereo partly drawn) [XIMAOLIDE F] | – | – | – | – | 5.05 | < 4.40 | 4.79 | 4.55 | Non-toxic | Dose-dependent effect | 5.16 | Dose-dependent effect
